The target of data set [1] is T1, 5-hydroxytryptamine receptor 6 (Homo sapiens, UniProt P50406). Description: Displacement of [3H]LSD from human cloned 5HT6 receptor expressed in human HeLa cells by glass fiber filtration assay. The format is cell-based. The essentials:
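Radioligand binding to human cloned 5-HT6 receptors stably expressed in HeLa cells. Ki values were determined.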

Data set [2] is described as follows: Selectivity ratio of IC50 for dopamine D2 receptor to IC50 for human recombinant 5HT6 receptor.
The target of data set [3] is T1, 5-hydroxytryptamine receptor 6. In words: Antagonist activity at human recombinant 5HT6 receptor expressed in CHO cells assessed as inhibition of 5-HT-stimulated cAMP accumulation by luminometry. Type of data set: functional, cell-based. The essentials:
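Non-radioactive cell-based functional assay in CHO cells expressing 5-HT6 receptor; antagonism read as inhibition of 5-HT-stimulated cAMP accumulation. IC50 and Kb values derived, each the mean of two experiments.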

Data set [4] is described as follows: Selectivity ratio of IC50 for histamine H1 receptor to IC50 for human recombinant 5HT6 receptor.
Data set [5] is described as follows: Selectivity ratio of IC50 for NET to IC50 for human recombinant 5HT6 receptor.
Data set [6] in a line: Selectivity ratio of IC50 for SERT to IC50 for human recombinant 5HT6 receptor.
Data set [7] in a line: Cmax in Wistar rat at 5 mg/kg, iv. The format is ADME, organism-based. More on the design: dose 5 mg/kg, route intravenous. The note with it: in vivo. An outline of the steps: (§1)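 Fasted male Wistar rats received a 5 mg/kg dose orally or iv, with water for injection as vehicle for both routes. n = 3 per route. Plasma parameters were derived per route: AUC, Cmax, t1/2, Vz, clearance, and oral bioavailability (F).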

The test system of data set [8] is Rattus norvegicus. Description: Apparent volume of distribution in Wistar rat at 5 mg/kg, po. Type of data set: ADME, organism-based. More on the design: dose 5 mg/kg, route oral. Particulars: in vivo. The essentials: as §1
Data set [9] in a line: Clearance in Wistar rat at 5 mg/kg, po. The format is ADME, organism-based. More on the design: dose 5 mg/kg, route oral. Particulars: in vivo. The essentials:
as §1

A short description of data set [10]: Metabolic stability in human liver microsomes at 2.5 uM after 0.5 hrs. Type of data set: ADME, Microsome. An outline of the steps: (§2)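 Wistar rat or human liver microsomes were incubated with 2.5 µM compound for 0.5 h, and % metabolized was measured.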
Data set [11] is described as follows: Metabolic stability in Wistar rat liver microsomes at 2.5 uM after 0.5 hrs. The format is ADME, Microsome. The essentials:
as §2

The nature of data set [12]: AUC in Wistar rat at 5 mg/kg, po. Type of data set: ADME, organism-based. More on the design: dose 5 mg/kg, route oral. Particulars: plasma. The essentials: as §1
Data set [13] is described as follows: AUC in Wistar rat at 5 mg/kg, iv. Type of data set: ADME, organism-based. More on the design: dose 5 mg/kg, route intravenous. The note with it: plasma. An outline of the steps:
as §1

Data set [14] can be described thus: Apparent volume of distribution in Wistar rat at 5 mg/kg, iv. Type of data set: ADME, organism-based. More on the design: dose 5 mg/kg, route intravenous. The note with it: in vivo, read-out: Vz. An outline of the steps:
as §1

Another data set has as its target Cytochrome P450 2D6 (Homo sapiens, UniProt P10635). In words: Inhibition of human CYP2D6. The format is ADME. The essentials:
(§3)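 Isoform-selective assays using heterologously expressed human CYP2D6 or CYP3A4. IC50 is the mean of duplicate determinations.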

A short description of data set [15]: Clearance in Wistar rat at 5 mg/kg, iv. The format is ADME, organism-based. More on the design: dose 5 mg/kg, route intravenous. The note with it: in vivo. An outline of the steps: as §1
The subject of data set [16] is Rattus norvegicus. In words: Cognitive enhancing effect in Wistar rat at 10 mg/kg, po by novel object recognition test. The format is functional, organism-based. More on the design: dose 10 mg/kg. The essentials:
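Novel object recognition test in male Wistar rats. Drug or vehicle (PEG 400 50% v/v, 1 mL/kg) was given p.o. 60 min before the test, n=6-9/group. Read-out was exploration time of the familiar versus the novel object, given as mean SEM and analysed by paired t test.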

Data set [17] in a line: Half life in Wistar rat at 5 mg/kg, po. More on the design: dose 5 mg/kg, route oral. Particulars: in vivo. Type of data set: ADME, organism-based. An outline of the steps: as §1
Data set [18] is described as follows: Oral bioavailability in Wistar rat at 5 mg/kg. Type of data set: ADME, organism-based. Particulars: in vivo. The essentials: as §1
In another data set the target is Cytochrome P450 3A4 (Homo sapiens, UniProt P08684). In words: Inhibition of human CYP3A4. The format is ADME. An outline of the steps: as §3
Cytochrome P450 3A4, sequence (P08684 whole entry): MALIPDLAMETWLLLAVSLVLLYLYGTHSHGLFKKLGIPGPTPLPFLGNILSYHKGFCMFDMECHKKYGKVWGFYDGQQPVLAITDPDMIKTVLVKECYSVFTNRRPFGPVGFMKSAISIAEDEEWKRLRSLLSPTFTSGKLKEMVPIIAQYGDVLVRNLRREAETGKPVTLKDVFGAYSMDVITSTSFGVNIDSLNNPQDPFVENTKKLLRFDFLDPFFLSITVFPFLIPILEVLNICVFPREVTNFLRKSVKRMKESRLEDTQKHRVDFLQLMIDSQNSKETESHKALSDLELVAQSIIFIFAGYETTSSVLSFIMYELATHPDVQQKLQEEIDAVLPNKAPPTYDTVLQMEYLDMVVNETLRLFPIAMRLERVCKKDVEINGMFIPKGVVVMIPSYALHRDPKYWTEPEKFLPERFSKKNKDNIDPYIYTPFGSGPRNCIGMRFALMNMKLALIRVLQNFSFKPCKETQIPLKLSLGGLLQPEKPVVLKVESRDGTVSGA
Data set [19] is described as follows: Cmax in Wistar rat at 5 mg/kg, po. Type of data set: ADME, organism-based. More on the design: dose 5 mg/kg, route oral. The note with it: in vivo. The essentials:
as §1

The species entered for data set [20] is Rattus norvegicus. Particulars: 10 mg/kg.
Data set [21] is described as follows: Half life in Wistar rat at 5 mg/kg, iv. The format is ADME, organism-based. More on the design: dose 5 mg/kg, route intravenous. The note with it: in vivo. An outline of the steps:
as §1

Structures are written as SMILES. The source made the active and inactive calls. The calls are words filed in the database; no cut-off is given here.

T1 sequence (P50406 whole entry): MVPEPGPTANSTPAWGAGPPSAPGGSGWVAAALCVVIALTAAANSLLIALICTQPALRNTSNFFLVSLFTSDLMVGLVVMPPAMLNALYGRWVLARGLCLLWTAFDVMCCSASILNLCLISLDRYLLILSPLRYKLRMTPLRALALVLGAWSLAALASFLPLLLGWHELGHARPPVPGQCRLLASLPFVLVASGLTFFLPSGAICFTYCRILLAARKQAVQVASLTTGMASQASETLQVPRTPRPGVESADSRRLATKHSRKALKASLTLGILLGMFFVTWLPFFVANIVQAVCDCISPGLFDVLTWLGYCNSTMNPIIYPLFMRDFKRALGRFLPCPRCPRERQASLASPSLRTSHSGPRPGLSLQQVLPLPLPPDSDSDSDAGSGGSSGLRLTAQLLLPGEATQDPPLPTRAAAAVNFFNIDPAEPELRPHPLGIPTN
Cytochrome P450 2D6, sequence (P10635 whole entry, canonical isoform): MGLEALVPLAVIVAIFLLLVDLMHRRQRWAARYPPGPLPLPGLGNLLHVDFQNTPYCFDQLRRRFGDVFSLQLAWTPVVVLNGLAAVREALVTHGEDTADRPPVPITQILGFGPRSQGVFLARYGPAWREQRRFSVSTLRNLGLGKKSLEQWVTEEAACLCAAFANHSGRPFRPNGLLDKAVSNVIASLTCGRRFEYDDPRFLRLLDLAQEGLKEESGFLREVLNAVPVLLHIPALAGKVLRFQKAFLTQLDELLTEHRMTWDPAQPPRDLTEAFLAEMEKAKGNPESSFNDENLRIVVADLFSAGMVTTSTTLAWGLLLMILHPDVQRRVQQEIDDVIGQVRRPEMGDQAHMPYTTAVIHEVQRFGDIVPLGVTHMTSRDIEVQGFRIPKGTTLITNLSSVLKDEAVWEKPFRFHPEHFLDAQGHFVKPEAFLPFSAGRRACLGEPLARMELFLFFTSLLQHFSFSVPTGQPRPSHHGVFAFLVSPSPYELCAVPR

`CN1CCN(c2cn(S(=O)(=O)c3ccccc3Br)c3ccc(Br)cc23)CC1` displayed a Ki in data set [1] of 0.0102 µM.
In data set [1], `CCN1CCN(c2cn(S(=O)(=O)c3ccc4ccccc4c3)c3cc(Cl)ccc23)CC1` had a Ki of 0.0255 µM.
Still for that read-out and setting: then `CCN1CCN(c2cn(S(=O)(=O)c3ccc(C(C)C)cc3)c3ccccc23)CC1`, with 0.0086 µM; and `CN1CCN(c2cn(S(=O)(=O)c3ccccc3)c3ccccc23)CC1`, with 0.0159 µM; and `CN1CCN(c2cn(S(=O)(=O)c3ccccc3Br)c3cc(Cl)ccc23)CC1`, with 0.0302 µM.
Same read-out and setting: then `CCN1CCN(c2cn(S(=O)(=O)c3ccc(C(C)C)cc3)c3ccc(Cl)cc23)CC1`, with 0.0305 µM; and `CC(C)c1ccc(S(=O)(=O)n2cc(N3CCN(C)CC3)c3ccc(Cl)cc32)cc1`, with 0.0553 µM; and `CCN1CCN(c2cn(S(=O)(=O)c3ccc(F)cc3)c3ccc(Br)cc23)CC1`, with 0.0106 µM.
As for `CN1CCN(c2cn(S(=O)(=O)c3ccccc3Br)c3ccccc23)CC1`, the Ki in data set [1] amounted to 0.0152 µM.
Still for that read-out and setting: then `CC(C)c1ccc(S(=O)(=O)n2cc(N3CCN(C)CC3)c3cc(Br)ccc32)cc1`, with 0.0232 µM; and `CCN1CCN(c2cn(S(=O)(=O)c3ccc(OC)cc3)c3cc(Cl)ccc23)CC1`, with 0.0823 µM; and `CCN1CCN(c2cn(S(=O)(=O)c3ccc(C(C)C)cc3)c3ccc(Br)cc23)CC1`, with 0.0301 µM.
Still for that read-out and setting: then `CCN1CCN(c2cn(S(=O)(=O)c3cc(OC)ccc3OC)c3cc(Cl)ccc23)CC1`, with 0.0635 µM.
In the case of `CN1CCN(c2cn(S(=O)(=O)c3cccc(Cl)c3)c3ccc(Br)cc23)CC1`, the Ratio IC50 in [2], in [4], in data set [5] and in data set [6] was more than 50 in each case. Moreover, in data set [3], the IC50 turned out to be 1.53 µM. Also, the Kb in data set [3] came to 0.003 µM. For the same compound, in data set [1], the affinity corresponds to a Ki of 0.0078 µM.
With `CC(C)c1ccc(S(=O)(=O)n2cc(N3CCN(C)CC3)c3ccccc32)cc1`, the Ratio IC50 in data set [2], in data set [4], in data set [5] and in data set [6] was more than 50 in each case. The IC50 in [3] was 0.31 µM; against Cytochrome P450 2D6, 39.2 µM; against Cytochrome P450 3A4 it was 5.54 µM. The Kb in data set [3] turned out to be 0.00053 µM. Moreover, the Cmax in [7] was 365 ng/mL; in [19], 40 ng/mL. In addition, the Vz in the data set on Rattus norvegicus [8] came out at 436 L/kg. Also, the CL/F in data set [9] stood at 2200 mL/min/kg. Further, the % metabolism at 0.5 h, 2.5 µM came to 80% in [10] and 95% in data set [11]. Moreover, the AUC in data set [12] stood at 59 ng·h/mL; in data set [13], 674 ng·h/mL. This compound showed a Ki in data set [1] of 0.0034 µM. Besides, in data set [14], the Vd was 51.8 L/kg. This compound also yielded a clearance in [15] of 133 mL/min/kg. For the same compound, the result in the data set on Rattus norvegicus [16] was Active. Also, the figures for the half-life in [17] and in data set [21] were 2.35 h and 4.47 h, respectively. This compound showed a bioavailability in data set [18] of 8%. The inhibition result in the data set listed under Rattus norvegicus [20] was “Active”.
As to `CN1CCN(c2cn(S(=O)(=O)c3ccc(F)cc3)c3ccccc23)CC1`, the Ratio IC50 in data set [2], in data set [4], in [5] and in [6] was more than 50 in each case. The IC50 is 0.292 µM in data set [3], 26.4 µM against Cytochrome P450 2D6 and 4.77 µM against Cytochrome P450 3A4. The Kb in [3] is 0.0005 µM. The % metabolism at 0.5 h, 2.5 µM in data set [10] turned out to be 85%; in [11], 99%. Besides, the Ki in data set [1] worked out at 0.0118 µM.
`CCN1CCN(c2cn(S(=O)(=O)c3ccc(F)cc3)c3ccc(Cl)cc23)CC1`: the Ratio IC50 in data set [2], in data set [4], in data set [5] and in [6] was more than 50 throughout. Besides, the IC50 in data set [3] is 1.78 µM. For the same compound, the Kb in data set [3] turned out to be 0.0035 µM. The same compound showed a Ki in data set [1] of 0.0107 µM.
For `CN1CCN(c2cn(S(=O)(=O)c3ccc(F)cc3)c3ccc(Br)cc23)CC1`, the Ratio IC50 in data set [2], in data set [4], in [5] and in [6] was more than 50 throughout. In addition, the results for the IC50 (in data set [3]; against Cytochrome P450 2D6; at Cytochrome P450 3A4) were 0.322 µM, 28.8 µM and 4.61 µM, respectively. Moreover, in data set [3], the Kb came to 0.0006 µM. For the same compound, the % metabolism at 0.5 h, 2.5 µM in data set [10] was 96%; in data set [11], 99%. Besides, the affinity in [1] corresponds to a Ki of 0.0092 µM.
For `CCN1CCN(c2cn(S(=O)(=O)c3ccccc3Br)c3ccc(Cl)cc23)CC1`, the affinity in data set [1] corresponds to a Ki of 0.0203 µM.
On the same count and under the same terms, then `CN1CCN(c2cn(S(=O)(=O)c3cccc(Cl)c3)c3ccccc23)CC1`, with 0.0108 µM.

(Values after ChEMBL document CHEMBL1641587, “Indole-3-piperazinyl derivatives: novel chemical class of 5-HT(6) receptor antagonists” (Bioorg Med Chem Lett, 2011).)
